Bioassay records as filed in PubChem.
PMI activator = activators of human PMI, primary screen, biochemical, fluorescence intensity, near-Km mannose 6-phosphate | hit rate 0.005% among 190,000 | activation factor at 20 µM | purified human PMI, coupled resazurin fluorescence, 20 min; hits give high values; 1 = vehicle control, 0 substrate-free wells | Mannose-6-phosphate isomerase (Homo sapiens), P34949 | AID 1214, 2008;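 active = activation factor of 2 or more at 20 µM, relative to plate controls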
Target sequence (P34949 whole entry, looked up): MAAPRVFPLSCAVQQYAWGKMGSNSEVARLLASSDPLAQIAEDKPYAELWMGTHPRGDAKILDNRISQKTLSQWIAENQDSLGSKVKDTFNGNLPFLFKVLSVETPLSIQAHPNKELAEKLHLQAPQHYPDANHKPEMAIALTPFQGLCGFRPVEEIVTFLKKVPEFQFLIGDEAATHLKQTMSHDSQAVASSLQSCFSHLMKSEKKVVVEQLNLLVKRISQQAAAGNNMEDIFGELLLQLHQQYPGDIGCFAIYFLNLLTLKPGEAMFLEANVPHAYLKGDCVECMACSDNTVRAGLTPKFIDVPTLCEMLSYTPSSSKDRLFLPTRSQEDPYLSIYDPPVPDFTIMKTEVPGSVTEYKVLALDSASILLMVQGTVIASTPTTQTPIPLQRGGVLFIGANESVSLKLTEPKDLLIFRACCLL
PMI act satM6P = human PMI activators, high substrate, primary screen, biochemical, fluorescence intensity, near-saturating mannose 6-phosphate | Mannose-6-phosphate isomerase (Homo sapiens), P34949 | coupled PMI enzyme assay, resazurin fluorescence, 20 min; hits give high values; 1 = untreated enzyme, 0 = substrate-free blank | activation factor at 20 µM | hit rate 0.34% among 190,000;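 active = activation factor of 2 or more at 20 µM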
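Test system: Human PMI in coupled enzyme assay | Input: 15 ng/mL PMI | Medium: HEPES-buffered pH 7.4 with magnesium and detergent | Compound: One concentration, 20 µM, in 1% DMSO | Incubation: Enzyme reaction with compound 20 min at room temperature | Detection: Diaphorase-driven resazurin-to-resorufin fluorescence, excitation 544, emission 590 nm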
WT yeast gro inh = growth inhibition of WT strain, primary screen, mitochondrial fusion inhibitor project, WT and mutant strains, chemical genetic; mitochondrial fusion phenotypic screen; inhibition, % at 10 µM; hit rate 2.1% among 190,000; in the data active = inhibition above about 58%; tested in S. cerevisiae
Diaphorase act = compounds boosting diaphorase resazurin reduction – biochemical, uHTS, resorufin fluorescence, counter-screen for diaphorase-coupled primary assays, primary screen; Diaphorase/resazurin coupled assay, 16 min; hits give high values; 1 = vehicle wells, 0 = NADH-free wells; activation factor at 20 µM; hit rate 0.005% among 190,000; AID 1229, 2008;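 active = diaphorase activity raised at least twofold by the compound at 20 µM; inactive = activation factor below 2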
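Material: purified diaphorase enzyme from Clostridium kluyveri / Medium: HEPES pH 7.4 buffer with MgCl2 and Tween 20 / Schedule: enzyme reaction of 16 min at room temperature / Measured by: resorufin fluorescence, excitation 544 nm, emission 590 nm / Evaluation: rise in resorufin formation, marking diaphorase activation or chemical reduction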
Lmaj promast = Leishmania major promastigote growth inhibition, primary screen; Leishmania major promastigotes, resazurin fluorescence viability; inhibition, % at 10 µM; hit rate 9% among 200,000; AID 1063, 2008; in the data active = inhibition above about 50%;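 note: promastigotes grown with compound for 44 hours at 28 °C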
Each line names hits and unclear results; the compound was inactive in the other large screens. Only some compounds are listed: those with a hit (about 10% of all), similar ones and a draw of the others.

COc1cccc(NC(=O)CN(c2ccc([N+](=O)[O-])cc2)S(=O)(=O)c2ccccc2)c1	Lmaj promast 98
COc1ccccc1C(=O)Nc1ccc(CN2CCCCC2)cc1	none
CCOC(=O)C1=NNC2(c3ccc(C)cc3)C(=O)N(c3ccc(Cl)cc3)C(=O)C12 (stereo not drawn)	none
O=C1CC(N2CCN(Cc3ccc4c(c3)OCO4)CC2)C(=O)N1c1cccc2ccccc12 (stereo not drawn)	Lmaj promast 62.4 (no result: PMI activator, PMI act satM6P, Diaphorase act)
CN1CCC(CO)(Cc2ccccc2)CC1	none
CC(C)=CCCC(C)CN1CCC(N2CCC(C(=O)N3CCOCC3)CC2)CC1 (stereo not drawn)	Lmaj promast 96.1
C=C(C)c1cccc(C(C)(C)NC(=O)Nc2ccc(OC)cc2)c1	none
CCc1cc(C(=O)N=Nc2c(O)[nH]c3c(Br)cc(Br)cc23)c2ccccc2n1	none
CCOCCCNCc1ccc(OCC(=O)N2CCOCC2)c(OC)c1	none
COCCNC(=O)C(OC(=O)c1nsc(Cl)c1Cl)C(C)C (stereo not drawn)	none
CC(C)C[C@H](NC(=O)OC(C)(C)C)c1nnc(SCc2cccc(F)c2)o1	Lmaj promast 68.5
O=C(CCC(=O)N(CC(=O)NC1CCCC1)C1CCCCC1)Nc1ccccn1	none (no result: PMI activator, PMI act satM6P, Diaphorase act)
CCOc1ccc(Nc2ccc(N3C(=O)CCC3=O)cc2[N+](=O)[O-])cc1	none
Cc1nsc(Nc2ccc([N+](=O)[O-])cc2)c1C#N	none
COc1ccccc1NC(=O)N1CCC(c2nnc(SCC(N)=O)n2C)CC1	none
O=C(COC(=O)CC1c2ccccc2CCN1S(=O)(=O)c1ccc(F)cc1)Nc1ccccc1 (stereo not drawn)	none
CC1(C)CC(=O)C2=C(C1)N(CCN1CCOCC1)C1=C(C(=O)CC(C)(C)C1)C2c1cccc(Cl)c1	Lmaj promast 61
Cc1ccc(C)c(C(=O)CN2C3=NCCCN3c3ccccc32)c1	Lmaj promast 77.9
Cc1cccc2sc(NC(=O)c3ccc(NS(=O)(=O)c4cccs4)cc3)nc12	WT yeast gro inh 67
CCn1nc(C)c(Br)c1Nc1ccc(Br)cc1	none
CN(C)C(=O)c1ccc(NC(=O)c2ccccc2Sc2ccccc2C#N)cc1	none
COc1cccc(CN(C)C(=O)c2ccc3nccnc3c2)c1	none
CCN1CCN(C(=S)c2ccc([N+](=O)[O-])cc2)CC1	Lmaj promast 57.7
O=S(=O)(c1ccc(Cl)cc1)N1CCC(N2CCCCCC2)CC1	Lmaj promast 97
CC(=O)N1CCC(N2CCN(Cc3ccc(C)cc3)C(CCO)C2)CC1 (stereo not drawn)	none
CCC(Cc1ccccc1)NC(=O)C1CCN(S(=O)(=O)c2c(C)noc2C)CC1 (stereo not drawn)	Lmaj promast 92.3
COc1cccc(OCC(O)CN2CCC(CN3C(=O)c4cccc5cccc(c45)C3=O)CC2)c1 (stereo not drawn)	Lmaj promast 87
CCc1cc(C(=O)c2ccc(C)cc2)c(NC(=O)CCl)s1	Lmaj promast 88
Cc1ccc(S(=O)(=O)NC2(C(F)(F)F)C(=O)Nc3c2c(=O)[nH]c(=O)n3-c2ccccc2)cc1 (stereo not drawn)	Lmaj promast 72.4
CCOC(=O)c1c(C)[nH]c(C=C2C(=O)CCCC2=O)c1O	none
CCOC(=O)c1c(CN(C)C)n(-c2ccc(C)cc2)c2cc(Br)c(O)cc12	none
CCOC(=O)N1CCN(CC(O)COC2CC(C)CCC2C(C)C)CC1 (stereo not drawn)	WT yeast gro inh 77, Lmaj promast 95
CCN(CCC(=O)Nc1ccc(Br)c(C)c1)Cc1ccccc1	Lmaj promast 92.0
COc1ccc(NC(=O)c2cccc(-n3c(C)ccc3C)c2)c(OC)c1	Lmaj promast 63
COc1cccc(-c2cc(C(F)(F)F)nc(-n3ccc([N+](=O)[O-])n3)n2)c1	none
CN(C)CCCN1c2ccccc2Sc2ccc(Cl)cc21	Lmaj promast 83
COc1ccccc1/C=C1\CCCC2=C1Nc1nnnn1C2c1ccccc1OC (stereo not drawn)	Lmaj promast 78.8
CC(=O)c1c(N2CCN(c3ccccn3)CC2)nc(=S)n(-c2ccccc2)c1C	none
COc1cc(CN2CCNC(=O)C2CC(=O)N2CCc3ccccc3C2)cc(OC)c1 (stereo not drawn)	none
CCOc1ccc(C(=O)N/N=C/c2cccc3cccnc23)cc1	Lmaj promast 98.2
COc1ccc(CNc2nc(S(=O)(=O)c3ccccc3)c(Cl)s2)cc1OC	none
CC(C)C(=O)NC(c1ccco1)c1ccc2cccnc2c1O (stereo not drawn)	Lmaj promast 99.7
O=C(CCNS(=O)(=O)c1cccs1)NCc1ccccc1	none
NC(=O)c1cc(NC(=O)c2cc(Br)c(Br)s2)cc(C(N)=O)c1	none
Cc1oc2c(c1C(=O)c1ccc(Cl)cc1)C(=O)C(=O)c1ccccc1-2	WT yeast gro inh 80, Lmaj promast 101
COc1cc(Cl)cc(/C=C/c2ccc3ccccc3n2)c1OC(C)=O	WT yeast gro inh 60.5
CCOC(=O)Cn1nc(-c2ccc(Cl)cc2)cc1N	Lmaj promast 55
COc1cccc(C(=O)NC2=NCCS2)c1	none
COc1cccc(NC(=S)N(CCCN2CCCC2)Cc2cccn2Cc2ccc(Cl)cc2)c1	WT yeast gro inh 59, Lmaj promast 91
CC(O)CNCCOc1ccccc1OCc1ccccc1 (stereo not drawn)	Lmaj promast 87.9
Cc1cc(C(=O)CN2C(=O)C(=O)N(Cc3ccccc3)C2=O)c(C)n1CC1COc2ccccc2O1 (stereo not drawn)	none
COc1cc(C=C2C(=O)OC(c3ccccc3)OC2=O)cc(Br)c1O (stereo not drawn)	none
